Measured values reported in the RNAGym collection of RNA variant scans (doi:10.1002/anie.201605470).

B1: Osa-1-4 twister ribozyme (parent)
chain: CCGCCUAACACUGCCAAUGCCGGUCCCAAGCCCGGAUAAAAGUGGAGGGGGCGG

Variants of: B1
Assay: self-cleavage, relative activity (ratio to wild type); higher = more cleavage; co-transcriptional
In short: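 Relative activity is the fraction cleaved divided by that of the wild-type ribozyme. The library came from a DNA template for a 54-nucleotide Oryza sativa twister ribozyme, doped at the 48 positions downstream of the cleavage site with 97 % wild-type base and 1 % of each other base. After 2 h of in vitro transcription at 37 °C with co-transcriptional self-cleavage, the RNA was reverse-transcribed with a template-switching oligonucleotide, amplified by PCR and deep-sequenced, and reads with or without upstream sequence gave the cleavage status.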

Point of comparison: A29G G49A, self-cleavage 0.05. Against it:
- A29G C26G — higher, 0.1
- A29G C26U — higher, 0.08
- A29G C26A — lower, 0.04
- A29C U12C — lower, 0.03
- A29C U12A — the same, 0.05
- A29C U12G — lower, 0.03
- A29G A38G — higher, 0.15
- A29G A38U — higher, 0.16
- A29G A38C — higher, 0.16
- A29C A41G — lower, 0.04
- A29C A41C — the same, 0.05
- A29C A41U — the same, 0.05
- A28U G23U — higher, 0.07
- A28U G23C — the same, 0.05
- A28U G23A — higher, 0.14
- A28U U43C — higher, 0.15
- A28U U43A — higher, 0.28
- A28U U43G — higher, 0.15
- A29C U43A — lower, 0.03
- A29C U43G — the same, 0.05
- A29C U43C — lower, 0.03
- A29G — higher, 0.4
- A29C — the same, 0.05
- A29G C33G — higher, 0.15
- A29G C33A — the same, 0.05
- A29G C33U — higher, 0.07
- A28U G51U — higher, 0.2
- A28U G51C — higher, 0.08
- A28U G51A — higher, 0.28
- A29G C27A — higher, 0.06
- A29G C27U — the same, 0.05
- A29G C27G — higher, 0.06
- A29G C14G — higher, 0.08
- A29G C14U — higher, 0.06
- A29G C14A — lower, 0.04
- A29G G53C — higher, 0.06
- A29G G53U — higher, 0.07
- A29G G53A — higher, 0.07
- A28U G44C — higher, 0.78
- A28U G44A — higher, 0.74
- A28U G44U — higher, 0.49
- A29C G13U — lower, 0.01
- A29C G13C — lower, 0.01
- A29C G13A — lower, 0.02
- A29C A36C — lower, 0.03
- A29C A36U — lower, 0.04
- A29C A36G — higher, 0.07
- A29G G51U — higher, 0.06
- A29G G51C — the same, 0.05
- A29G G51A — higher, 0.1
- A29C C14U — lower, 0.03
- A29C C14G — lower, 0.02
- A29C C14A — lower, 0.02
- A28U G35U — higher, 0.71
- A28U G35A — higher, 0.73
- A28U G35C — higher, 0.15
- A29C A7U — lower, 0.01
- A29C A7C — lower, 0.03
- A29C A7G — lower, 0.03
- A28U U37A — higher, 0.68
- A28U U37G — higher, 0.97
- A28U U37C — higher, 0.97
- A29G A40C — lower, 0.04
- A29G A40G — higher, 0.07
- A29G A40U — higher, 0.15
- A29G G50A — higher, 0.27
- A29G G50C — higher, 0.08
- A29G G50U — higher, 0.17
- A28U G45A — higher, 0.09
- A28U G45U — higher, 0.07
- A28U G45C — higher, 0.06
- A28U G49A — higher, 0.08
- A28U G49U — higher, 0.09
- A28U G49C — higher, 0.06
- A29C U24A — lower, 0.04
- A29C U24G — lower, 0.02
- A29C U24C — higher, 0.09
- A28U G13C — lower, 0.02
- A28U G13A — higher, 0.06
- A28U G13U — lower, 0.03
- A29C G30U — lower, 0.02
- A29C G30C — lower, 0.01
- A29C G30A — lower, 0.02
- A29G G34C — higher, 0.06
- A29G G34A — higher, 0.13
- A29G G34U — the same, 0.05
- A29G C15U — the same, 0.05
- A29G C15A — higher, 0.06
- A29G C15G — higher, 0.08
- A29C G22C — lower, 0.03
- A29C G22U — the same, 0.05
- A29C G22A — higher, 0.08
- A28U C52U — higher, 0.97
- A28U C52A — higher, 0.93
- A28U C52G — higher, 0.96
- A29C G35U — the same, 0.05
- A29C G35C — lower, 0.02
- A29C G35A — lower, 0.04
- A29G C31U — higher, 0.12
- A29G C31A — lower, 0.02
- A29G C31G — the same, 0.05
- A29C C32G — lower, 0.03
- A29C C32A — lower, 0.03
- A29C C32U — lower, 0.03
- A29C G48C — lower, 0.02
- A29C G48U — lower, 0.01
- A29C G48A — lower, 0.01
- A29G A7G — higher, 0.11
- A29G A7U — higher, 0.14
- A29G A7C — lower, 0.03
- A29C G51U — lower, 0.03
- A29C G51C — lower, 0.02
- A29C G51A — lower, 0.03
- A28U C27U — higher, 0.15
- A28U C27A — higher, 0.09
- A28U C27G — the same, 0.05
- A28U G34U — higher, 0.28
- A28U G34C — higher, 0.18
- A28U G34A — higher, 0.39
- A29C G49U — lower, 0.02
- A29C G49A — lower, 0.02
- A29C G49C — lower, 0.01
- A29G C32G — higher, 0.07
- A29G C32A — lower, 0.04
- A29G C32U — higher, 0.06
- A29C C52A — higher, 0.06
- A29C C52G — the same, 0.05
- A29C C52U — higher, 0.06
- A28U C31U — higher, 0.19
- A28U C31A — lower, 0.03
- A28U C31G — higher, 0.07
- A29C G53C — lower, 0.02
- A29C G53A — lower, 0.03
- A29C G53U — lower, 0.03
- A29G G49C — lower, 0.04
- A29G G49U — lower, 0.04
- A29C C25G — lower, 0.02
- A29C C25A — lower, 0.04
- A29C C25U — lower, 0.03
- A29G G13C — lower, 0.01
- A29G G13A — lower, 0.04
- A29G G13U — lower, 0.03
- A29G C52G — higher, 0.22
- A29G C52A — higher, 0.16
- A29G C52U — higher, 0.34
- A29C C9A — lower, 0.02
- A29C C9G — the same, 0.05
- A29C C9U — lower, 0.02
- A29G C9U — higher, 0.06
- A29G C9A — the same, 0.05
- A29G C9G — higher, 0.09
- A29C A39C — lower, 0.04
- A29C A39G — lower, 0.03
- A29C A39U — lower, 0.03
- A29C G19U — lower, 0.03
- A29C G19C — lower, 0.02
- A29C G19A — lower, 0.04
- A29C A46G — lower, 0.02
- A29C A46C — lower, 0.02
- A29C A46U — lower, 0.02
- A29C G50U — lower, 0.04
- A29C G50A — the same, 0.05
- A29C G50C — lower, 0.03
- A29G G54C — higher, 0.08
- A29G G54A — higher, 0.15
- A29G G54U — higher, 0.37
